pKi: −log10 of the molar value.
How the values were obtained:
[1] = system: normal human dermal fibroblast (HDF) cells; assay: MTT cytotoxicity assay; assay type: cell-based; conditions: HDF cells, MTT
Method in brief: (§1)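 Human dermal fibroblasts grown in DMEM with 10% FBS, penicillin 100 units/mL, streptomycin 100 µg/mL and amphotericin B 0.25 µg/mL. Seeded at 2 × 10³ cells/well and left to adhere overnight at 37 °C, 5% CO2. Exposed to varying doses for 24 h, with 0.5% DMSO as untreated control. MTT at 1 mg/mL for 4 h at 37 °C. Formazan dissolved in DMSO and read at 570 nm. Viability expressed as % of control.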

[2] = MTT cytotoxicity assay; assay type: cell-based, human; conditions: human, normal human dermal fibroblast (HDF) cells
Method in brief: as §1

[3] = target: α-glucosidase from Saccharomyces cerevisiae (Saccharomyces cerevisiae, UniProt P53341); assay: Enzyme kinetic study; assay type: biochemical
Chain of α-glucosidase from Saccharomyces cerevisiae (P53341 whole entry): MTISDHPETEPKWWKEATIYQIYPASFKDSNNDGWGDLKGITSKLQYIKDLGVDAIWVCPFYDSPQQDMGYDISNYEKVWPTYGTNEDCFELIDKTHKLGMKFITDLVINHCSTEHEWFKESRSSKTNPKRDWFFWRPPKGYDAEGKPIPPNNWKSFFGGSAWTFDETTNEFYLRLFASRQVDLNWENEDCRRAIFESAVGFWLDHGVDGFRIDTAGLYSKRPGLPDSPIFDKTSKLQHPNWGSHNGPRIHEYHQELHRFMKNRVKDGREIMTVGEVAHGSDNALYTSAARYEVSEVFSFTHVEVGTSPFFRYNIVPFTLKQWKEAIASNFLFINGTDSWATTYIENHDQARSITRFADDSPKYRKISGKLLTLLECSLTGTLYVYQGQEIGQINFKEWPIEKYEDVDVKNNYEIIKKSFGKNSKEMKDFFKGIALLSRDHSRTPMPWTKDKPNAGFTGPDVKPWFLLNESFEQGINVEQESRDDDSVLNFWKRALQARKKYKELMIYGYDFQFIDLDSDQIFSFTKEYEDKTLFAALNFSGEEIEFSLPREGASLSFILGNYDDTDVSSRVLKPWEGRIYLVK
Method in brief: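 Yeast (S. cerevisiae) α-glucosidase, EC 3.2.1.20, kept at 0.02 U/mL. Run with and without test compound at several concentrations, across a range of p-NPG substrate concentrations. Inhibition type assigned from the Lineweaver–Burk plot. Ki taken from a secondary plot of slope against inhibitor concentration.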

SMILES	cytotoxic effect on normal cells at given IC50 value [1]	CC50 at 24 h [2] [µM]	pKi [3]	mode of inhibition ([3]; Lineweaver–Burk plots)
C[C@H]1CN(C(=O)Nc2ccc(C(F)(F)F)cc2)CCN1c1ccnc(Nc2ccc(Cl)c(O)c2)n1 [Compound 21c, (S)-4-(2-((4-chloro-3-hydroxyphenyl)amino)pyrimidin-4-yl)-3-methyl-N-(4-(trifluoromethyl)phenyl)piperazine-1-carboxamide]	no cytotoxic effect	23.1	6.13	competitive inhibitor
C[C@H]1CN(C(=O)Nc2ccc(C(F)(F)F)cc2)CCN1c1ccnc(Nc2cccc([N+](=O)[O-])c2)n1 [Compound 17c, (S)-3-methyl-4-(2-((3-nitrophenyl)amino)pyrimidin-4-yl)-N-(4-(trifluoromethyl)phenyl)piperazine-1-carboxamide]		15.2		
C[C@H]1CN(C(=O)Nc2ccc(C(F)(F)F)cc2)CCN1c1ccnc(Nc2ccc(Cl)cc2)n1 [Compound 7c, (S)-4-(2-((4-chlorophenyl)amino)pyrimidin-4-yl)-3-methyl-N-(4-(trifluoromethyl)phenyl)piperazine-1-carboxamide]		42.3		
C[C@H]1CN(C(=O)Nc2ccc(C(F)(F)F)cc2)CCN1c1ccnc(Nc2ccc(Cl)c(OCc3ccccc3)c2)n1 [Compound 22c, (S)-4-(2-((3-(benzyloxy)-4-chlorophenyl)amino)pyrimidin-4-yl)-3-methyl-N-(4-(trifluoromethyl)phenyl)piperazine-1-carboxamide]		> 200		

From article PMC12222516 (Scientific Reports, 2025)
